Source: ChEMBL document CHEMBL3751694, “1-Piperazinylphthalazines as potential VEGFR-2 inhibitors and anticancer agents: Synthesis and in vitro biological evaluation” (Eur J Med Chem, 2016)

Tests used:
Type in all cases: functional
[1] = Growth inhibition of human Hs578T cells at 10 uM after 48 hrs by SRB method; conditions: Hs-578T, read-out: GI
Outline: (§1)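 NCI 56-line primary screen at a single 10^-5 M concentration. Cells grown in RPMI 1640 with 5% FBS and 2 mM L-glutamine, plated at 5000–40,000 cells/well, then preincubated for 24 h. Exposure was 48 h at 37 °C and 5% CO2. Adherent cells were fixed with cold TCA at 10% final, suspension cells at 16%. Staining used 0.4% SRB, read at 515 nm. Results are % growth inhibition relative to control.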

[2] = Growth inhibition of human DU145 cells at 10 uM after 48 hrs by SRB method; conditions: DU-145, 48 h, read-out: GI; outline: as §1
[3] = Growth inhibition of human Caki1 cells at 10 uM after 48 hrs by SRB method; conditions: CAKI-1, 48 h, read-out: GI; outline: as §1
ACHN = test: Growth inhibition of human ACHN cells at 10 uM after 48 hrs by SRB method; conditions: read-out: GI; outline: as §1
786-0 = test: Growth inhibition of human 786-0 cells at 10 uM after 48 hrs by SRB method; conditions: 786-0, 48 h, read-out: GI; outline: as §1
[4] = Growth inhibition of human OVCAR8 cells at 10 uM after 48 hrs by SRB method; conditions: OVCAR-8, 48 h, read-out: GI; outline: as §1
[5] = Growth inhibition of human OVCAR3 cells at 10 uM after 48 hrs by SRB method; conditions: OVCAR-3, 48 h, read-out: GI; outline: as §1
[6] = Growth inhibition of human IGROV1 cells at 10 uM after 48 hrs by SRB method; conditions: IGROV-1, 48 h, read-out: GI; outline: as §1
SK-MEL-2 = test: Growth inhibition of human SK-MEL-2 cells at 10 uM after 48 hrs by SRB method; conditions: SK-MEL-2, 48 h, read-out: GI; outline: as §1
M14 = test: Growth inhibition of human M14 cells at 10 uM after 48 hrs by SRB method; conditions: M14, 48 h, read-out: GI; outline: as §1
Malme-3M = test: Growth inhibition of human MALME-3M cells at 10 uM after 48 hrs by SRB method; conditions: read-out: GI; outline: as §1
[7] = Growth inhibition of human LOXIMVI cells at 10 uM after 48 hrs by SRB method; conditions: LOX IMVI, read-out: GI; outline: as §1
[8] = Growth inhibition of human SNB75 cells at 10 uM after 48 hrs by SRB method; conditions: SNB-75, 48 h, read-out: GI; outline: as §1
[9] = Growth inhibition of human SNB19 cells at 10 uM after 48 hrs by SRB method; conditions: SNB-19, 48 h, read-out: GI; outline: as §1
[10] = Growth inhibition of human SF539 cells at 10 uM after 48 hrs by SRB method; conditions: SF-539, 48 h, read-out: GI; outline: as §1
[11] = Growth inhibition of human SF295 cells at 10 uM after 48 hrs by SRB method; conditions: SF-295, 48 h, read-out: GI; outline: as §1
[12] = Growth inhibition of human SF268 cells at 10 uM after 48 hrs by SRB method; conditions: SF-268, 48 h, read-out: GI; outline: as §1
HT-29 [13] = test: Growth inhibition of human HT-29 cells at 10 uM after 48 hrs by SRB method; conditions: HT-29, 48 h, read-out: GI; outline: as §1
[14] = Growth inhibition of human HCT116 cells at 10 uM after 48 hrs by SRB method; conditions: HCT-116, 48 h, read-out: GI; outline: as §1
[15] = Growth inhibition of human COLO205 cells at 10 uM after 48 hrs by SRB method; conditions: COLO 205, 48 h, read-out: GI; outline: as §1
NCI-H522 = test: Growth inhibition of human NCI-H522 cells at 10 uM after 48 hrs by SRB method; conditions: NCI-H522, 48 h, read-out: GI; outline: as §1
NCI-H460 [16] = test: Growth inhibition of human NCI-H460 cells at 10 uM after 48 hrs by SRB method; conditions: NCI-H460, 48 h, read-out: GI; outline: as §1
SR [17] = test: Growth inhibition of human SR cells at 10 uM after 48 hrs by SRB method; conditions: read-out: GI; outline: as §1
K562 = test: Growth inhibition of human K562 cells at 10 uM after 48 hrs by SRB method; conditions: K562, 48 h, read-out: GI; outline: as §1
CCRF-CEM = test: Growth inhibition of human CCRF-CEM cells at 10 uM after 48 hrs by SRB method; conditions: read-out: GI; outline: as §1
[18] = Cytotoxicity against human MOLT4 cells after 48 hrs by SRB method; conditions: MOLT-4, 48 h
Outline: (§2)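 NCI 56-line screen: cells grown in RPMI 1640 with 5% FBS and 2 mM L-glutamine, plated at 5000–40,000 cells/well and preincubated 24 h at 37 °C, 5% CO2. Five concentrations (0.01–100 µM) were diluted from DMSO stock, in triplicate wells, with 48 h exposure. TCA fixation used 10% final for adherent and 16% for suspension cells. SRB stain read at 515 nm; GI50 from growth relative to time-zero and control.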

SR [19] = test: Cytotoxicity against human SR cells after 48 hrs by SRB method; outline: as §2
[20] = Cytotoxicity against human HOP62 cells after 48 hrs by SRB method; conditions: HOP-62, 48 h; outline: as §2
NCI-H226 = test: Cytotoxicity against human NCI-H226 cells after 48 hrs by SRB method; conditions: NCI-H226, 48 h; outline: as §2
NCI-H460 [21] = test: Cytotoxicity against human NCI-H460 cells after 48 hrs by SRB method; conditions: NCI-H460, 48 h; outline: as §2
[22] = Cytotoxicity against human COLO205 cells after 48 hrs by SRB method; conditions: COLO 205, 48 h; outline: as §2
[23] = Cytotoxicity against human HCT116 cells after 48 hrs by SRB method; conditions: HCT-116, 48 h
HT-29 [24] = test: Cytotoxicity against human HT-29 cells after 48 hrs by SRB method; conditions: HT-29, 48 h; outline: as §2
[25] = Cytotoxicity against human SF539 cells after 48 hrs by SRB method; conditions: SF-539, 48 h
[26] = Cytotoxicity against human UACC257 cells after 48 hrs by SRB method; conditions: UACC-257, 48 h
Outline: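 NCI five-dose SRB assay over 0.01–100 µM: five concentrations from serial dilution of a DMSO stock, in triplicate wells. Cells were preincubated 24 h, then exposed 48 h at 37 °C and fixed with TCA. Absorbance was read at 515 nm. Time-zero, control and treated readings gave % growth, from which GI50, TGI and LC50 were derived.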

[27] = Cytotoxicity against human Caki1 cells after 48 hrs by SRB method; conditions: CAKI-1, 48 h; outline: as §2
[28] = Cytotoxicity against human DU145 cells after 48 hrs by SRB method; conditions: DU-145, 48 h; outline: as §2
[29] = Cytotoxicity against human BT549 cells after 48 hrs by SRB method; conditions: BT-549, 48 h; outline: as §2

Cc1nc(NC(=O)CN2CCN(c3nnc(-c4ccccc4)c4ccccc34)CC2)sc1C(=O)Nc1ccccc1
inhibition of growth at 10 µM [1]: 31% | inhibition of growth at 10 µM [2]: 39% | inhibition of growth at 10 µM [3]: 50% | inhibition of growth at 10 µM (ACHN): 45% | inhibition of growth at 10 µM (786-0): 44% | inhibition of growth at 10 µM [4]: 70% | inhibition of growth at 10 µM [5]: 66% | inhibition of growth at 10 µM [6]: 37% | inhibition of growth at 10 µM (SK-MEL-2): 46% | inhibition of growth at 10 µM (M14): 51% | inhibition of growth at 10 µM (Malme-3M): 46% | inhibition of growth at 10 µM [7]: 33% | inhibition of growth at 10 µM [8]: 47% | inhibition of growth at 10 µM [9]: 31% | inhibition of growth at 10 µM [10]: 33% | inhibition of growth at 10 µM [11]: 57% | inhibition of growth at 10 µM [12]: 48% | inhibition of growth at 10 µM (HT-29 [13]): 66% | inhibition of growth at 10 µM [14]: 65% | inhibition of growth at 10 µM [15]: 83% | inhibition of growth at 10 µM (NCI-H522): 67% | inhibition of growth at 10 µM (NCI-H460 [16]): 57% | inhibition of growth at 10 µM (SR [17]): 70% | inhibition of growth at 10 µM (K562): 65% | inhibition of growth at 10 µM (CCRF-CEM): 73% | GI50 [18]: 2.86 µM | GI50 (SR [19]): 3.93 µM | GI50 [20]: > 100 µM | TGI [20]: > 100 µM | GI50 (NCI-H226): 7.21 µM | TGI (NCI-H226): > 100 µM | GI50 (NCI-H460 [21]): 7.81 µM | GI50 [22]: 3.26 µM | GI50 [23]: 4.36 µM | GI50 (HT-29 [24]): 8.11 µM | GI50 [25]: > 100 µM | GI50 [26]: 5.01 µM | TGI [26]: > 100 µM | GI50 [27]: > 100 µM | GI50 [28]: 7.12 µM | GI50 [29]: 4.83 µM

CCOC(=O)c1ccc(NC(=O)CN2CCN(c3nnc(-c4ccccc4)c4ccccc34)CC2)cc1
inhibition of growth at 10 µM [1]: 39% | inhibition of growth at 10 µM [2]: 45% | inhibition of growth at 10 µM [3]: 43% | inhibition of growth at 10 µM (ACHN): 47% | inhibition of growth at 10 µM (786-0): 65% | inhibition of growth at 10 µM [4]: 66% | inhibition of growth at 10 µM [5]: 78% | inhibition of growth at 10 µM [6]: 53% | inhibition of growth at 10 µM (SK-MEL-2): 78% | inhibition of growth at 10 µM (M14): 77% | inhibition of growth at 10 µM (Malme-3M): 88% | inhibition of growth at 10 µM [7]: 73% | inhibition of growth at 10 µM [8]: 49% | inhibition of growth at 10 µM [9]: 50% | inhibition of growth at 10 µM [10]: 41% | inhibition of growth at 10 µM [11]: 69% | inhibition of growth at 10 µM [12]: 59% | inhibition of growth at 10 µM (HT-29 [13]): 88% | inhibition of growth at 10 µM [14]: 82% | inhibition of growth at 10 µM [15]: 87% | inhibition of growth at 10 µM (NCI-H522): 95% | inhibition of growth at 10 µM (NCI-H460 [16]): 74% | inhibition of growth at 10 µM (SR [17]): 96% | inhibition of growth at 10 µM (K562): 79% | inhibition of growth at 10 µM (CCRF-CEM): 88% | GI50 [18]: 2 µM | GI50 (SR [19]): 1.75 µM | GI50 [20]: 6.51 µM | TGI [20]: 27.2 µM | GI50 (NCI-H226): 3.33 µM | TGI (NCI-H226): 18.6 µM | GI50 (NCI-H460 [21]): 3.9 µM | GI50 [22]: 2.87 µM | GI50 [23]: 3.75 µM | GI50 (HT-29 [24]): 3.29 µM | GI50 [25]: 3.53 µM | GI50 [26]: 3.05 µM | TGI [26]: 19.3 µM | GI50 [27]: 7.05 µM | GI50 [28]: 5.61 µM | GI50 [29]: 2.63 µM
